Results as given in the array DNA melting data of Ke et al. (doi:10.1101/2024.01.08.574731).

Key:
[1] = melting temperature; fluorescence melt of hairpins on a sequencing array, two-state fit, raised by 9.35 °C to match UV melts; settings: sodium 0.088 M
Procedure, shortened: (§1)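 Melting temperature and folding enthalpy were obtained by bootstrapped two-state fitting. Fits used Cy3 fluorescence of library hairpins with annealed Cy3 and quencher oligos on a sequenced MiSeq flow cell, imaged in 50 mM Na-HEPES pH 8.0, 25 mM NaCl in 2.5 °C steps up to 60 °C and normalised to pre-quench Cy3 and control constructs. Four replicates were combined by inverse-variance weighting, and fitted temperatures were raised by 9.35 °C to match UV melts.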

[2] = folding enthalpy; higher = less favourable; fluorescence melt of hairpins on a sequencing array, two-state fit; settings: sodium 0.088 M
Procedure, shortened: as §1

Sequence | Tm [1] | folding enthalpy [2]
GCCTTACGAAAGTAGGGC (((.(((....))).))) | 57.3 °C | -37.1 kcal/mol
GCATAGCGAAAGCTCAGC ((..(((....)))..)) | 30.6 °C | -14.3 kcal/mol
GCGACCTGTCGC ((((....)))) | 68.3 °C | -26.5 kcal/mol
GTATCCGAAAGGACTAC ((((((....))).))) | 35.9 °C | -14.3 kcal/mol
GTGAACGAAAGTTATCAC ((((((....)))..))) | 31 °C | -13.2 kcal/mol
GCACCTGGAAACAGGCGC ((.((((....)))).)) | 53.5 °C | -46.8 kcal/mol
GCGAGGACTCGC ((((....)))) | 56.1 °C | -31.9 kcal/mol
GATCGACTACTCGATC ((((((....)))))) | 50.7 °C | -36.5 kcal/mol
GCGGAGCGAAAGCTCGC (((.(((....)))))) | 67.4 °C | -17.6 kcal/mol
GCGAAGCGAAAGCATGGC ((.(.((....)).).)) | 40 °C | -5.07 kcal/mol
GAGAGCGAAAGCTATCTC ((((((....)))..))) | 51.2 °C | -22.4 kcal/mol
GACACACCGAAAGGTGTC (((..(((....)))))) | 37.3 °C | -8 kcal/mol
GATCCGAATTCGGATC ((((((....)))))) | 60.2 °C | -43.3 kcal/mol
GCGAGTGCGAAAGCACGC (((..(((....)))))) | 59 °C | -9.67 kcal/mol
GAAGGGGGAAACCCCTCC (.(((((....))))).) | 36.5 °C | -13.1 kcal/mol
GGGTAAGGAAACTTATCC ((.((((....)))).)) | 40.1 °C | -29.2 kcal/mol
GGCCAGGGAAACCCGACC ((.(.((....)).).)) | 32.5 °C | -11.9 kcal/mol
GGAGTTCGAAAGAATTCC (((.(((....))).))) | 48.6 °C | -39.8 kcal/mol
GATCATGTACATGATC ((((((....)))))) | 56.5 °C | -40.7 kcal/mol
CGTCTCGGAAACGACACG (((.(((....))).))) | 35.5 °C | -31.2 kcal/mol
GTGTAAACGAAAGTTCAC (((..(((....)))))) | 33.7 °C | -18 kcal/mol
ACAAAGAAATTTGT (((((....))))) | 22.5 °C | -6.26 kcal/mol
GATCGAATCTTCGATC ((((((....)))))) | 54.2 °C | -42.4 kcal/mol
CGCACGGAAACGTATGCG ((((((....)))..))) | 46.7 °C | -35.9 kcal/mol

Sequence | Tm [1] | folding enthalpy [2]
GGGAGCGGAAACACCCCC (((.(.(....).).))) | 28.2 °C | -16 kcal/mol
GATCTATTATTAGATC ((((((....)))))) | 43.2 °C | -34.1 kcal/mol
GAATTCGCGAAAGCGTTC (((..(((....)))))) | 19.9 °C | -6.23 kcal/mol
GACGGCCGAAAGGCTGTC (((.(((....))).))) | 68.8 °C | -28.1 kcal/mol
GGATCCGAAAGGATGTCC ((((((....)))..))) | 35.2 °C | -12.5 kcal/mol
GATCAGGTGTCTGATC ((((((....)))))) | 50.9 °C | -40.2 kcal/mol
GATCCCTAACGGGATC ((((((....)))))) | 57.6 °C | -39.7 kcal/mol
GTGCTCGCGAAAGCGCAC (((..(((....)))))) | 49.2 °C | -17.4 kcal/mol
GATCAGTGCCCTGATC ((((((....)))))) | 49.9 °C | -29.9 kcal/mol
GGGAACGGAAACGTTTCC ((.((((....)))).)) | 53.7 °C | -35.2 kcal/mol
GATCAAGCTGTTGATC ((((((....)))))) | 42.7 °C | -31.2 kcal/mol
GATCCACGCATGGATC ((((((....)))))) | 52.8 °C | -32.1 kcal/mol
CGTCAGCGGAAACGCACG (((..(((....)))))) | 40.6 °C | -15.4 kcal/mol
GCGGTCCCGAAAGGGCGC (((..(((....)))))) | 60.1 °C | -18.5 kcal/mol
GATCTTCGGGAAGATC ((((((....)))))) | 49.5 °C | -36.2 kcal/mol
GCGGAAGCCGC ((((...)))) | 55.8 °C | -15.7 kcal/mol
GGAGGTGGAAACACTTCC (((.(((....))).))) | 48.2 °C | -35.2 kcal/mol
GATCCACGTTGGATC ((((((...)))))) | 50.6 °C | -29.7 kcal/mol
GATCACGGCCGTGATC ((((((....)))))) | 66.3 °C | -49.1 kcal/mol
CCATTGAAAAATGG (((((....))))) | 41.6 °C | -22.2 kcal/mol
CGATTCGGAAACGATTCG (((.(((....))).))) | 45.8 °C | -33.2 kcal/mol
GATCAACCTTTTGATC ((((((....)))))) | 41.8 °C | -29.7 kcal/mol
GATTGCGAAAGCAGTATC ((((((....)))..))) | 32.1 °C | -10.9 kcal/mol
GCCCTTTCGAAAGAAGGC (((..(((....)))))) | 37.6 °C | -33.3 kcal/mol

Sequence | Tm [1] | folding enthalpy [2]
GATCCAATGTGGATC ((((((...)))))) | 50.8 °C | -32.5 kcal/mol
GAGACCGAAAGGTATCTC ((((((....)))..))) | 53 °C | -24 kcal/mol
GCTAAGCGAAAGCGAAGC (((..((....))..))) | 63 °C | -26.7 kcal/mol
GATCAATCGCTTGATC ((((((....)))))) | 45.5 °C | -44.9 kcal/mol
GTTGCGGGAAACCGCGAC ((.((((....)))).)) | 60.7 °C | -31 kcal/mol
GTTGAAGGAAACTTCAGC (.(((((....))))).) | 41.4 °C | -23 kcal/mol
GCGCAGCGAAAGCAGGGC ((.(.((....)).).)) | 51.2 °C | -10.2 kcal/mol
GACGCCGAAAGGCCCGTC ((((((....)))..))) | 37 °C | -13.9 kcal/mol
GATCGTGTGAACGATC ((((((....)))))) | 62.7 °C | -39.2 kcal/mol
GCTTGTGGAAACGTAAGC ((((..(....)..)))) | 36.6 °C | -17.7 kcal/mol
GCGAGGTTTCGC ((((....)))) | 49.4 °C | -16 kcal/mol
GGACCCGGAAACAGGCCC ((.((.(....).)).)) | 29 °C | -16.9 kcal/mol
GATCCGGCGTCGGATC ((((((....)))))) | 58.2 °C | -45.3 kcal/mol
GATTGAGGAAACTCAATC (((((((....))))))) | 53.6 °C | -52.3 kcal/mol
GGTTATGGAAACATAACC (((((((....))))))) | 55.6 °C | -41.1 kcal/mol
GATCATAGTAATGATC ((((((....)))))) | 47.3 °C | -37.2 kcal/mol
GGTAATGCGAAAGCAACC (((..(((....)))))) | 31.6 °C | -11.2 kcal/mol
GCAAAAGGAAACTTTTGC (((((((....))))))) | 56.5 °C | -45 kcal/mol
GTGCCTGGAAACAGGTAC ((.((((....)))).)) | 53.6 °C | -32.7 kcal/mol
GAGCCCGAAAGGGATCTC ((((((....)))..))) | 69 °C | -24.6 kcal/mol
GACGTAGGAAACTGCGTC ((((.((....)).)))) | 51.5 °C | -45.2 kcal/mol
GAAAGCGAAAGCTGCTTC ((((((....)))..))) | 42.9 °C | -19.4 kcal/mol
